Experiments:
Format in all cases: functional
[1] = system: SNB-19; experiment: Growth inhibition of human SNB19 cells at 10 uM after 48 hrs by coulter counting; settings: SNB-19, 48 h, read-out: GI
How it was run: (§1)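 Single-dose primary screen across the full NCI 60-cell-line panel. Stocks were made in DMSO and diluted in PBS to a final DMSO below 1%. Cultures at 6 × 10⁴ cells/ml were run in duplicate wells alongside PBS/DMSO vehicle controls at 37 °C in humidified 5% CO₂. Data were expressed as percent growth of treated cells.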

[2] = system: LOX IMVI; experiment: Growth inhibition of human LOXIMVI cells at 10 uM after 48 hrs by coulter counting; settings: read-out: GI; how it was run: as §1
[3] = system: RPMI-8226; experiment: Growth inhibition of human RPMI8226 cells at 10 uM after 48 hrs by coulter counting; settings: RPMI-8226, 48 h, read-out: GI; how it was run: as §1
[4] = system: NCI-H460; experiment: Growth inhibition of human NCI-H460 cells at 10 uM after 48 hrs by coulter counting; settings: NCI-H460, 48 h, read-out: GI; how it was run: as §1
[5] = system: HL-60(TB); experiment: Growth inhibition of human HL-60(TB) cells at 10 uM after 48 hrs by coulter counting; settings: HL-60, 48 h, read-out: GI
How it was run: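 Test compound was dissolved in DMSO and diluted in phosphate-buffered saline to a final DMSO level below 1%. Dilutions were plated in duplicate with cell culture at 6 × 10⁴ cells/ml. Vehicle controls held PBS and DMSO at matching dilutions. Incubation was at 37 °C, humidified, under 5% CO₂. Data were reported as percent growth of treated cells.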

[6] = system: A549; experiment: Growth inhibition of human A549 cells at 10 uM after 48 hrs by coulter counting; settings: A549, 48 h, read-out: GI; how it was run: as §1
[7] = system: A498; experiment: Growth inhibition of human A498 cells at 10 uM after 48 hrs by coulter counting; settings: A498, 48 h, read-out: GI; how it was run: as §1
[8] = system: HCT-116; experiment: Growth inhibition of human HCT116 cells at 10 uM after 48 hrs by coulter counting; settings: HCT-116, 48 h, read-out: GI; how it was run: as §1
[9] = system: SF-539; experiment: Growth inhibition of human SF539 cells at 10 uM after 48 hrs by coulter counting; settings: SF-539, 48 h, read-out: GI; how it was run: as §1
[10] = system: HT-29; experiment: Growth inhibition of human HT-29 cells at 10 uM after 48 hrs by coulter counting; settings: HT-29, 48 h, read-out: GI; how it was run: as §1
[11] = system: SK-MEL-5; experiment: Growth inhibition of human SK-MEL-5 cells at 10 uM after 48 hrs by coulter counting; settings: SK-MEL-5, 48 h, read-out: GI; how it was run: as §1
[12] = system: MOLT-4; experiment: Growth inhibition of human MOLT4 cells at 10 uM after 48 hrs by coulter counting; settings: MOLT-4, 48 h, read-out: GI; how it was run: as §1
[13] = system: M14; experiment: Growth inhibition of human M14 cells at 10 uM after 48 hrs by coulter counting; settings: M14, 48 h, read-out: GI; how it was run: as §1
[14] = system: DU-145; experiment: Growth inhibition of human DU145 cells at 10 uM after 48 hrs by coulter counting; settings: DU-145, 48 h, read-out: GI; how it was run: as §1
[15] = system: CAKI-1; experiment: Growth inhibition of human Caki1 cells at 10 uM after 48 hrs by coulter counting; settings: CAKI-1, 48 h, read-out: GI; how it was run: as §1
[16] = system: UACC-257; experiment: Growth inhibition of human UACC257 cells at 10 uM after 48 hrs by coulter counting; settings: UACC-257, 48 h, read-out: GI
How it was run: (§2)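 Single-dose screen in the NCI 60 human tumor cell line panel (nine subpanels). Compounds dissolved in DMSO and diluted in phosphate buffered saline, keeping final DMSO below 1%. Added in duplicate wells to cells at 6 × 10⁴ cells/ml. Controls held PBS and DMSO at matching dilutions. Incubated at 37 °C, humidified, 5% CO₂. Reported as percent growth of treated cells.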

[17] = system: IGROV-1; experiment: Growth inhibition of human IGROV1 cells at 10 uM after 48 hrs by coulter counting; settings: IGROV-1, 48 h, read-out: GI; how it was run: as §1
[18] = system: MCF7; experiment: Growth inhibition of human MCF7 cells at 10 uM after 48 hrs by coulter counting; settings: MCF7, 48 h, read-out: GI; how it was run: as §1
[19] = system: MDA-MB-435; experiment: Growth inhibition of human MDA-MB-435 cells at 10 uM after 48 hrs by coulter counting; settings: MDA-MB-435, 48 h, read-out: GI; how it was run: as §1
[20] = system: SK-MEL-28; experiment: Growth inhibition of human SK-MEL-28 cells at 10 uM after 48 hrs by coulter counting; settings: SK-MEL-28, 48 h, read-out: GI; how it was run: as §1
[21] = system: EKVX; experiment: Growth inhibition of human EKVX cells at 10 uM after 48 hrs by coulter counting; settings: read-out: GI; how it was run: as §1
[22] = system: UACC-62; experiment: Growth inhibition of human UACC62 cells at 10 uM after 48 hrs by coulter counting; settings: UACC-62, 48 h, read-out: GI; how it was run: as §2
[23] = system: HCC 2998; experiment: Growth inhibition of human HCC2998 cells at 10 uM after 48 hrs by coulter counting; settings: HCC 2998, 48 h, read-out: GI; how it was run: as §1
[24] = system: NCI-H226; experiment: Growth inhibition of human NCI-H226 cells at 10 uM after 48 hrs by coulter counting; settings: NCI-H226, 48 h, read-out: GI; how it was run: as §1
[25] = system: NCI-H23; experiment: Growth inhibition of human NCI-H23 cells at 10 uM after 48 hrs by coulter counting; settings: NCI-H23, 48 h, read-out: GI; how it was run: as §1
[26] = system: KM12; experiment: Growth inhibition of human KM12 cells at 10 uM after 48 hrs by coulter counting; settings: KM12, 48 h, read-out: GI; how it was run: as §1
[27] = system: CCRF-CEM; experiment: Growth inhibition of human CCRF-CEM cells at 10 uM after 48 hrs by coulter counting; settings: read-out: GI; how it was run: as §1
[28] = Growth inhibition of human NCI-322M cells at 10 uM after 48 hrs by coulter counting; settings: read-out: GI; how it was run: as §1
[29] = system: BT-549; experiment: Growth inhibition of human BT549 cells at 10 uM after 48 hrs by coulter counting; settings: BT-549, 48 h, read-out: GI; how it was run: as §1
[30] = system: SF-295; experiment: Growth inhibition of human SF295 cells at 10 uM after 48 hrs by coulter counting; settings: SF-295, 48 h, read-out: GI; how it was run: as §1
[31] = system: NCI-H522; experiment: Growth inhibition of human NCI-H522 cells at 10 uM after 48 hrs by coulter counting; settings: NCI-H522, 48 h, read-out: GI; how it was run: as §1
[32] = system: U-251; experiment: Growth inhibition of human U251 cells at 10 uM after 48 hrs by coulter counting; settings: U-251, 48 h, read-out: GI; how it was run: as §2
[33] = system: OVCAR-4; experiment: Growth inhibition of human OVCAR4 cells at 10 uM after 48 hrs by coulter counting; settings: OVCAR-4, 48 h, read-out: GI; how it was run: as §1
[34] = system: UO-31; experiment: Growth inhibition of human UO31 cells at 10 uM after 48 hrs by coulter counting; settings: UO-31, 48 h, read-out: GI; how it was run: as §2
[35] = system: SNB-75; experiment: Growth inhibition of human SNB75 cells at 10 uM after 48 hrs by coulter counting; settings: SNB-75, 48 h, read-out: GI; how it was run: as §1
[36] = system: SF-268; experiment: Growth inhibition of human SF268 cells at 10 uM after 48 hrs by coulter counting; settings: SF-268, 48 h, read-out: GI; how it was run: as §1
[37] = system: ACHN; experiment: Growth inhibition of human ACHN cells at 10 uM after 48 hrs by coulter counting; settings: read-out: GI; how it was run: as §1
[38] = system: K562; experiment: Growth inhibition of human K562 cells at 10 uM after 48 hrs by coulter counting; settings: K562, 48 h, read-out: GI; how it was run: as §1
[39] = system: T47D; experiment: Growth inhibition of human T47D cells at 10 uM after 48 hrs by coulter counting; settings: read-out: GI; how it was run: as §2
[40] = system: SK-MEL-2; experiment: Growth inhibition of human SK-MEL-2 cells at 10 uM after 48 hrs by coulter counting; settings: SK-MEL-2, 48 h, read-out: GI; how it was run: as §1
[41] = system: HOP-62; experiment: Growth inhibition of human HOP62 cells at 10 uM after 48 hrs by coulter counting; settings: HOP-62, 48 h, read-out: GI; how it was run: as §1
[42] = system: NCI/ADR-RES; experiment: Growth inhibition of human NCI/ADR-RES cells at 10 uM after 48 hrs by coulter counting; settings: read-out: GI; how it was run: as §1

CC1=CSC2=NC3=C(CCC/C3=C\c3ccccc3)C(c3ccccc3)N12 (configuration not stated)
inhibition of growth at 10 µM [1]: > 10%
inhibition of growth at 10 µM [2]: > 10%
inhibition of growth at 10 µM [3]: > 10%
inhibition of growth at 10 µM [4]: > 10%
inhibition of growth at 10 µM [5]: > 10%
inhibition of growth at 10 µM [6]: > 10%
inhibition of growth at 10 µM [7]: > 10%
inhibition of growth at 10 µM [8]: > 10%
inhibition of growth at 10 µM [9]: > 10%
inhibition of growth at 10 µM [10]: > 10%
inhibition of growth at 10 µM [11]: > 10%
inhibition of growth at 10 µM [12]: > 10%
inhibition of growth at 10 µM [13]: > 10%
inhibition of growth at 10 µM [14]: > 10%
inhibition of growth at 10 µM [15]: 11.4%
inhibition of growth at 10 µM [16]: > 10%
inhibition of growth at 10 µM [17]: > 10%
inhibition of growth at 10 µM [18]: > 10%
inhibition of growth at 10 µM [19]: > 10%
inhibition of growth at 10 µM [20]: > 10%
inhibition of growth at 10 µM [21]: > 10%
inhibition of growth at 10 µM [22]: > 10%
inhibition of growth at 10 µM [23]: > 10%
inhibition of growth at 10 µM [24]: 11.2%
inhibition of growth at 10 µM [25]: > 10%
inhibition of growth at 10 µM [26]: > 10%
inhibition of growth at 10 µM [27]: > 10%
inhibition of growth at 10 µM [28]: > 10%
inhibition of growth at 10 µM [29]: > 10%
inhibition of growth at 10 µM [30]: > 10%
inhibition of growth at 10 µM [31]: > 10%
inhibition of growth at 10 µM [32]: > 10%
inhibition of growth at 10 µM [33]: > 10%
inhibition of growth at 10 µM [34]: 28.8%
inhibition of growth at 10 µM [35]: 13.3%
inhibition of growth at 10 µM [36]: > 10%
inhibition of growth at 10 µM [37]: > 10%
inhibition of growth at 10 µM [38]: 13.8%
inhibition of growth at 10 µM [39]: > 10%
inhibition of growth at 10 µM [40]: > 10%
inhibition of growth at 10 µM [41]: > 10%
inhibition of growth at 10 µM [42]: > 10%

Reference: ChEMBL document CHEMBL1926614, “Substituted thiazoles V. synthesis and antitumor activity of novel thiazolo[2,3-b]quinazoline and pyrido[4,3-d]thiazolo[3,2-a]pyrimidine analogues” (2012)
